Measurements as given in ChEMBL document CHEMBL1828530, “Quinonoid and phenazine compounds: synthesis and evaluation against H37Rv, rifampicin and isoniazid-resistance strains of Mycobacterium tuberculosis” (Eur J Med Chem, 2011).
Converted amounts (≈) assume the structure as drawn.

Assays:
PBMC = assay: Cytotoxicity against human PBMC after 72 hrs by Alamar blue assay; format: cell-based
In short: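 Human peripheral blood mononuclear cells; compounds (0.048–25) in DMSO (0.1%) added 24 h after plating, then 72 h exposure. Alamar Blue absorbance read at 570 and 595 nm, medium-alone blank subtracted at each wavelength; effect expressed as percentage of control absorbance; IC50 derived.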

[1] = system: Mycobacterium tuberculosis; assay: Antitubercular activity against Mycobacterium tuberculosis H37Rv after 9 days by resazurin reduction assay; format: functional; conditions: 216 h

SMILES	IC50 (PBMC) [µM]	MIC [1] [µM]
CC(C)CCC1=C(OC2(CCC(C)C)C(=O)c3ccccc3-c3nc4ccccc4nc32)C(=O)c2ccccc2C1=O (centres undefined)	> 44.7	> 179
C=CCC1=C(OC2(CC=C)C(=O)c3ccccc3-c3nc4ccccc4nc32)C(=O)c2ccccc2C1=O (centres undefined)	> 50.1	> 201
CC(C)CC1=C(O)C(=O)C2=C(CCCC2)C1=O	64.2	107 (≈ 25 µg/mL)
CC(C)CCc1c2[nH]c3ccccc3nc-2c2ccccc2c1=O	45.1	19.8 (≈ 6.26 µg/mL)
CC(C)CCC1=C(O)C(=O)C2=C(CCCC2)C1=O	81.3	101 (≈ 25 µg/mL)
CC(C)CC1=C(OC2(CC(C)C)C(=O)c3ccccc3-c3nc4ccccc4nc32)C(=O)c2ccccc2C1=O (centres undefined)	> 47.1	> 188
NNC(=O)c1ccncc1 [ISONIAZID]	–	0.145 (≈ 0.0199 µg/mL)
CCCC1=C(O)C(=O)C2=C(CCCC2)C1=O	89.1	227 (≈ 50 µg/mL)
CC(C)CCC1=C(O)C(=O)c2ccccc2C1=O	> 102	205 (≈ 50.1 µg/mL)
CC(C)=CCC1=C(O)C(=O)c2ccccc2C1=O [LAPACHOL]	> 103	207 (≈ 50.1 µg/mL)
CC(C)=Cc1c2[nH]c3ccccc3nc-2c2ccccc2c1=O	62	83.3 (≈ 25 µg/mL)
C=CCc1c2[nH]c3ccccc3nc-2c2ccccc2c1=O	64.3	87.4 (≈ 25 µg/mL)
CC(C)=CCC1=C(OC2(CC=C(C)C)C(=O)c3ccccc3-c3nc4ccccc4nc32)C(=O)c2ccccc2C1=O (centres undefined)	> 45.1	> 180
CC(C)CC1=C(O)C(=O)c2ccccc2C1=O	93.5	217 (≈ 50.1 µg/mL)
CC(C)CCc1c2[nH]c3ccccc3nc-2c2c(c1=O)CCCC2	> 78	9.75 (≈ 3.12 µg/mL)
C=CCC1=C(O)C(=O)c2ccccc2C1=O	> 117	467 (≈ 100 µg/mL)
CCCC1=C(OC2(CCC)C(=O)C3=C(CCCC3)c3nc4ccccc4nc32)C(=O)C2=C(CCCC2)C1=O (centres undefined)	> 49	> 196
CC(C)Cc1c2[nH]c3ccccc3nc-2c2c(c1=O)CCCC2	> 81.6	> 327
CC(C)Cc1c2[nH]c3ccccc3nc-2c2ccccc2c1=O	> 82.7	> 331
CC(C)=CC1=C(O)C(=O)c2ccccc2C1=O	> 110	219 (≈ 50.1 µg/mL)
CC(C)CCC1=C(OC2(CCC(C)C)C(=O)C3=C(CCCC3)c3nc4ccccc4nc32)C(=O)C2=C(CCCC2)C1=O (centres undefined)	> 44.9	176 (≈ 100 µg/mL)
CCCc1c2[nH]c3ccccc3nc-2c2c(c1=O)CCCC2	> 85.5	–
CCCC1=C(OC2(CCC)C(=O)c3ccccc3-c3nc4ccccc4nc32)C(=O)c2ccccc2C1=O (centres undefined)	> 49.7	> 199
CCCC1=C(O)C(=O)c2ccccc2C1=O	97.8	462 (≈ 100 µg/mL)
CC(C)CC1=C(OC2(CC(C)C)C(=O)C3=C(CCCC3)c3nc4ccccc4nc32)C(=O)C2=C(CCCC2)C1=O (centres undefined)	> 46.4	92.8 (≈ 50 µg/mL)
CO[C@H]1/C=C/O[C@@]2(C)Oc3c(C)c(O)c4c(O)c(c(/C=N/N5CCN(C)CC5)c(O)c4c3C2=O)NC(=O)/C(C)=C\C=C\[C@H](C)[C@H](O)[C@@H](C)[C@@H](O)[C@@H](C)[C@H](OC(C)=O)[C@@H]1C [RIFAMPIN]	–	0.12 (≈ 0.0988 µg/mL)
